Reference: ChEMBL document CHEMBL1129298, “Nonpeptide angiotensin II receptor antagonists: synthesis, biological activities, and structure-activity relationships of imidazole-5-carboxylic acids bearing alkyl, alkenyl, and hydroxyalkyl substituents at the 4-position and their related compounds” (J Med Chem, 1996)
Each block holds one compound with its values, some of them ahead of it.

Columns and labels:
[1] = molecular target: Angiotensin II receptor (Rattus norvegicus) (UniProt P29089+P25095+P35351); assay: In vivo inhibitory activity against angiotensin II induced pressor response in anesthetized normotensive rats; format: functional, organism-based
Summary of the method: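 Male Wistar-Imamichi rats (300–400 g) under inactin (100 mg/kg ip), with femoral arterial and venous cannulae. AII 50 ng/kg iv every 10 min until responses were constant. Compound in DMSO was then given iv and AII re-injected 2 min later.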

[2] = molecular target: T1, Type-1 angiotensin II receptor (Bos taurus, UniProt P25104); assay: In vitro for inhibition of [125I]-angiotensin II (0.1 nM) binding to angiotensin II receptor type 1 in membrane fractions of bovine adrenal cortex; format: tissue-based
T1 sequence (P25104 whole entry): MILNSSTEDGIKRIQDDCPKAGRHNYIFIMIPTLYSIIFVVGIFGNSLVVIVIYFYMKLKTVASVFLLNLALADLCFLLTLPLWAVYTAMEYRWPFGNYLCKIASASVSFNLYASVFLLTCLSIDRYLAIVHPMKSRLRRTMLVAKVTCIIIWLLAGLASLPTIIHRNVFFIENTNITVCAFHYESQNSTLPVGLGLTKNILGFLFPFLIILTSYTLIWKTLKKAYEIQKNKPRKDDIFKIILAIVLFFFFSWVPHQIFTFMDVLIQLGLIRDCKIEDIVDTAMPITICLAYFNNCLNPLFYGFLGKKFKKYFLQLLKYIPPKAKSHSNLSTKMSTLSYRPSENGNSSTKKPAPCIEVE

Rattus norvegicus [3] = assay: Inhibitory activity against AII-Induced Pressor response at 1 mg/kg at 1 hr; format: functional
Summary of the method: (§1)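 Male Wistar-Imamichi rats (300–400 g) cannulated under pentobarbital (50 mg/kg ip), fasted 24 h, tested conscious the next day. AII 50 ng/kg iv was repeated until constant, then compound in 50% aqueous DMF given orally. AII was repeated over 8 h, and mean blood pressure response inhibition (%) was recorded at 1, 3, 6 h. n = 3–5.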

Rattus norvegicus [4] = assay: Inhibitory activity against AII-Induced Pressor response at 1 mg/kg at 3 hour; format: functional; conditions: Rattus norvegicus, 3 h; summary of the method: as §1
Rattus norvegicus [5] = assay: Inhibitory activity against AII-Induced Pressor response at 1 mg/kg at 6 hour; format: functional; conditions: Rattus norvegicus, 6 h, dose 1 mg/kg; summary of the method: as §1
Rattus norvegicus [6] = assay: Inhibitory activity against AII-Induced Pressor response at 0.3 mg/Kg at 6 hour; format: functional; summary of the method: as §1
Rattus norvegicus [7] = assay: Inhibitory activity against AII-Induced Pressor response at 0.3 mg/Kg at 3 hour; format: functional; summary of the method: as §1
Rattus norvegicus [8] = assay: Inhibitory activity against AII-Induced Pressor response at 0.3 mg/Kg at 1 hr; format: functional; summary of the method: as §1
Rattus norvegicus [9] = assay: Inhibitory activity against AII-Induced Pressor response at 10 mg/Kg at 1 hr; format: functional; summary of the method: as §1
Rattus norvegicus [10] = assay: Inhibitory activity against AII-Induced Pressor response at 10 mg/Kg at 6 hour; format: functional; summary of the method: as §1
Rattus norvegicus [11] = assay: Inhibitory activity against AII-Induced Pressor response at 3 mg/Kg at 1 hr; format: functional; summary of the method: as §1
Rattus norvegicus [12] = assay: Inhibitory activity against AII-Induced Pressor response at 3 mg/Kg at 3 hour; format: functional; summary of the method: as §1
Rattus norvegicus [13] = assay: Inhibitory activity against AII-Induced Pressor response at 3 mg/Kg at 6 hour; format: functional; summary of the method: as §1
Rattus norvegicus [14] = assay: Inhibitory activity against AII-Induced Pressor response at 10 mg/Kg at 3 hour; format: functional; summary of the method: as §1
Rattus norvegicus [15] = assay: Inhibitory activity against AII-Induced Pressor response at 1 mg/Kg at 3 hour; format: functional; summary of the method: as §1
Rattus norvegicus [16] = assay: Inhibitory activity against AII-Induced Pressor response at 1 mg/Kg at 1 hr; format: functional; summary of the method: as §1
Rattus norvegicus [17] = assay: Inhibitory activity against AII-Induced Pressor response at 1 mg/Kg at 6 hour; format: functional; summary of the method: as §1

ID50 [1]: 0.062 mg/kg | IC50 [2]: 0.028 µM
Compound: CCCc1nc(C(C)O)c(C(=O)O)n1Cc1ccc(-c2ccccc2C(=O)O)cc1 (stereo not given)

ID50 [1]: 1.5 mg/kg
Compound: CCCc1nc(CO)c(C(=O)OCC)n1Cc1ccc(-c2ccccc2C(=O)O)cc1

ID50 [1]: 2.4 mg/kg
Compound: CCCc1nc(C(=O)O)cn1Cc1ccc(-c2ccccc2-c2nn[nH]n2)cc1

Compound: CCCc1nc(C(C)(C)O)c(C(=O)OCOC(=O)OC(C)C)n1Cc1ccc(-c2ccccc2C(=O)O)cc1
inhibition in vivo at 1 mg/kg (Rattus norvegicus [3]): 71% | inhibition in vivo at 1 mg/kg (Rattus norvegicus [4]): 71% | inhibition in vivo at 1 mg/kg (Rattus norvegicus [5]): 71%

ID50 [1]: 8.2 mg/kg | IC50 [2]: 45 µM
Compound: CCCc1nc(C(=O)O)cn1Cc1ccc(-c2ccccc2C(=O)O)cc1

ID50 [1]: 0.0063 mg/kg
Compound: CCCc1nc(C(C)O)c(C(=O)O)n1Cc1ccc(-c2ccccc2-c2nn[nH]n2)cc1 (stereo not given)
inhibition in vivo at 0.3 mg/kg (Rattus norvegicus [6]): 69% | inhibition in vivo at 0.3 mg/kg (Rattus norvegicus [7]): 78% | inhibition in vivo at 0.3 mg/kg (Rattus norvegicus [8]): 80%

ID50 [1]: 1.2 mg/kg | IC50 [2]: 0.6 µM
Compound: CCCc1nc(C(C)(C)O)c(C(=O)OCC)n1Cc1ccc(-c2ccccc2C(=O)O)cc1
inhibition in vivo at 10 mg/kg (Rattus norvegicus [9]): 40% | inhibition in vivo at 10 mg/kg (Rattus norvegicus [10]): 75% | inhibition in vivo at 3 mg/kg (Rattus norvegicus [11]): 26% | inhibition in vivo at 3 mg/kg (Rattus norvegicus [12]): 28% | inhibition in vivo at 3 mg/kg (Rattus norvegicus [13]): 25% | inhibition in vivo at 10 mg/kg (Rattus norvegicus [14]): 70%

ID50 [1]: 0.37 mg/kg | IC50 [2]: 0.27 µM
Compound: C=C(C)c1nc(CCC)n(Cc2ccc(-c3ccccc3C(=O)O)cc2)c1C(=O)O

ID50 [1]: 0.32 mg/kg
Compound: CCCc1nc(C(C)(C)O)c(C(=O)OCC)n1Cc1ccc(-c2ccccc2-c2nn[nH]n2)cc1
inhibition in vivo at 1 mg/kg (Rattus norvegicus [15]): 72% | inhibition in vivo at 1 mg/kg (Rattus norvegicus [16]): 70% | inhibition in vivo at 1 mg/kg (Rattus norvegicus [17]): 76%

ID50 [1]: 8.8 mg/kg
Compound: CCCc1nc(C(=O)O)c(CO)n1Cc1ccc(-c2ccccc2C(=O)O)cc1

ID50 [1]: 0.066 mg/kg | IC50 [2]: 0.03 µM
Compound: CCCCc1nc(C(C)(C)O)c(C(=O)O)n1Cc1ccc(-c2ccccc2C(=O)O)cc1

ID50 [1]: 0.0062 mg/kg
Compound: CCCc1nc(CO)c(C(=O)O)n1Cc1ccc(-c2ccccc2-c2nn[nH]n2)cc1
inhibition in vivo at 0.3 mg/kg (Rattus norvegicus [6]): 65% | inhibition in vivo at 0.3 mg/kg (Rattus norvegicus [7]): 75% | inhibition in vivo at 0.3 mg/kg (Rattus norvegicus [8]): 76%

IC50 [2]: 0.046 µM
Compound: CCCc1nc(C(C)C)c(C(=O)O)n1Cc1ccc(-c2ccccc2-c2nnn[nH]2)cc1

IC50 [2]: 0.05 µM
Compound: C=C(C)c1nc(CCC)n(Cc2ccc(-c3ccccc3-c3nnn[nH]3)cc2)c1C(=O)O

ID50 [1]: 0.0079 mg/kg | IC50 [2]: 0.0081 µM
Compound: CCCc1nc(C(C)(C)O)c(C(=O)O)n1Cc1ccc(-c2ccccc2-c2nnn[nH]2)cc1 [OLMESARTAN]
inhibition in vivo at 0.3 mg/kg (Rattus norvegicus [6]): 78% | inhibition in vivo at 1 mg/kg (Rattus norvegicus [15]): 98% | inhibition in vivo at 0.3 mg/kg (Rattus norvegicus [7]): 77% | inhibition in vivo at 0.3 mg/kg (Rattus norvegicus [8]): 83% | inhibition in vivo at 1 mg/kg (Rattus norvegicus [16]): 98% | inhibition in vivo at 1 mg/kg (Rattus norvegicus [17]): 93%

IC50 [2]: 0.012 µM
Compound: CCCc1nc(CC)c(C(=O)O)n1Cc1ccc(-c2ccccc2-c2nnn[nH]2)cc1

ID50 [1]: 0.074 mg/kg | IC50 [2]: 0.051 µM
Compound: CCCc1nc(C(C)(O)CC)c(C(=O)O)n1Cc1ccc(-c2ccccc2C(=O)O)cc1 (stereo not given)

IC50 [2]: 0.0095 µM
Compound: CCCCc1nc(C(C)(C)O)c(C(=O)O)n1Cc1ccc(-c2ccccc2-c2nnn[nH]2)cc1

ID50 [1]: 0.031 mg/kg
Compound: CCCc1nc(C(=O)O)c(C(=O)O)n1Cc1ccc(-c2ccccc2-c2nn[nH]n2)cc1

ID50 [1]: 0.056 mg/kg | IC50 [2]: 0.028 µM
Compound: CCCc1nc(C(C)(C)O)c(C(=O)O)n1Cc1ccc(-c2ccccc2C(=O)O)cc1
inhibition in vivo at 1 mg/kg (Rattus norvegicus [3]): 50% | inhibition in vivo at 10 mg/kg (Rattus norvegicus [9]): 88% | inhibition in vivo at 10 mg/kg (Rattus norvegicus [10]): 56% | inhibition in vivo at 3 mg/kg (Rattus norvegicus [11]): 78% | inhibition in vivo at 1 mg/kg (Rattus norvegicus [4]): 42% | inhibition in vivo at 3 mg/kg (Rattus norvegicus [12]): 67% | inhibition in vivo at 1 mg/kg (Rattus norvegicus [5]): 12% | inhibition in vivo at 3 mg/kg (Rattus norvegicus [13]): 48% | inhibition in vivo at 10 mg/kg (Rattus norvegicus [14]): 70%

ID50 [1]: 0.014 mg/kg
Compound: CCCc1nc(C(C)C)c(C(=O)O)n1Cc1ccc(-c2ccccc2-c2nn[nH]n2)cc1

ID50 [1]: 0.069 mg/kg
Compound: CCCc1nc(CO)c(C(=O)O)n1Cc1ccc(-c2ccccc2C(=O)O)cc1

ID50 [1]: 0.028 mg/kg | IC50 [2]: 0.011 µM
Compound: CCCc1nc(C)c(C(=O)O)n1Cc1ccc(-c2ccccc2-c2nn[nH]n2)cc1

ID50 [1]: 0.012 mg/kg
Compound: C=C(C)c1nc(CCC)n(Cc2ccc(-c3ccccc3-c3nn[nH]n3)cc2)c1C(=O)O
